In ChEMBL document CHEMBL1144674, “Synthesis and pharmacological activity of aminoindanone dimers and related compounds” (Bioorg Med Chem, 2008):
pEC50: −log10 of the molar value.

How the values were obtained:
[1] = species: Cavia porcellus; conditions: 10 nM
[2] = species: Cavia porcellus; experiment: Inhibition of CaCl2-induced contraction in potassium-depolarized guinea pig ileal smooth muscle at 10 uM; type: functional
Procedure, shortened: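 Guinea-pig ileum segments (2.5 cm) in high-K+ (45 mM KCl), Ca-free Krebs at 37 °C, gassed 95% O2/5% CO2, 1.5 g resting tension, isometric recording. CaCl2 raised bath Ca to 2.5 mM to give a sustained contracture. Compound at 1×10^-5 M in 0.5% DMSO/water added once contraction stabilised. Nifedipine 1×10^-8 M was the positive control. Mean ± SEM, n = animals.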

[3] = Inhibition of CaCl2-induced contraction in potassium depolarized-guinea pig ileal smooth muscle; type: functional, Cavia porcellus

In the case of COC(=O)C1=C(C)NC(C)=C(C(=O)OC)C1c1ccccc1[N+](=O)[O-], the inhibition [1] was 48.1%.

C=CCN(C1=CC(=O)c2ccccc21)C1CCc2ccccc21 (racemic) gave an inhibition [2] of 20.9%.

Molecule CC(=O)N(C1=CC(=O)c2ccccc21)C1CCc2ccccc21 (racemic) has an inhibition [2] of 18.3%.

O=C1C=C(NC2CCc3ccccc32)c2ccccc21 (racemic) showed an inhibition [2] of 30%.

Cc1c(O)c2c(c(C)c1CCO)C(=O)C(C)(C)C2 [ONITIN] showed a pEC50 [3] of 4.00.

Molecule Cc1c(O)c2c(c(C)c1CCO)C(=O)C(C)(O)C2 (stereo unspecified) [ONITISIN] has a pEC50 [3] of 2.70.
